Tested on: not listed separately
Assay: Cytotoxicity against human MT4 cells
Assay type: cell-based
Conditions: not given

Row | SMILES | CC50
1 | COC(=O)N[C@H](C(=O)N[C@@H](Cc1ccc(-c2ccc(OC)nc2)cc1)[C@@H](O)C[C@@H](Cc1ccccc1F)C(=O)N[C@H]1CCCC[C@H]1O)C(C)(C)C | > 10000 nM
2 | COC(=O)N[C@H](C(=O)N[C@@H](Cc1ccc(-c2ccc(N(C)C)nc2)cc1)[C@@H](O)C[C@@H](Cc1ccccc1F)C(=O)N[C@H]1[C@H](C)CCC[C@H]1O)C(C)(C)C | > 10000 nM
3 | COC(=O)N[C@H](C(=O)N[C@@H](Cc1ccc(-c2ccc(OC)nc2)cc1)[C@@H](O)C[C@@H](Cc1ccccc1Cl)C(=O)N[C@H]1[C@H](C)CCC[C@H]1O)C(C)(C)C | > 10000 nM
4 | COC(=O)N[C@H](C(=O)N[C@@H](Cc1ccc(-c2ccc(OC)nc2)cc1)[C@@H](O)C[C@@H](Cc1cccc(OC(F)(F)F)c1)C(=O)N[C@H]1[C@H](C)CCC[C@H]1O)C(C)(C)C | > 10000 nM
5 | COC(=O)N[C@H](C(=O)N[C@@H](Cc1ccc(-c2ccc(OC)nc2)cc1)[C@@H](O)C[C@@H](Cc1ccccc1F)C(=O)N[C@H]1c2ccccc2OC[C@H]1O)C(C)(C)C | > 10000 nM
6 | COC(=O)N[C@H](C(=O)N[C@@H](Cc1ccc(-c2ccc(OC)nc2)cc1)[C@@H](O)C[C@@H](Cc1ccccc1F)C(=O)N[C@H]1c2cc(Cl)ccc2OC[C@H]1O)C(C)(C)C | > 10000 nM
7 | COC(=O)N[C@H](C(=O)N[C@@H](Cc1ccc(-c2ccc(OC)nc2)cc1)[C@@H](O)C[C@@H](Cc1ccccc1Cl)C(=O)N[C@H]1c2cc(Cl)ccc2OC[C@H]1O)C(C)(C)C | > 10000 nM
8 | COC(=O)N[C@H](C(=O)N[C@@H](Cc1ccc(-c2ccc(OC)nc2)cc1)[C@@H](O)C[C@@H](Cc1cccc(OC(F)(F)F)c1)C(=O)N[C@H]1c2cc(Cl)ccc2OC[C@H]1O)C(C)(C)C | > 10000 nM
9 | COC(=O)N[C@H](C(=O)N[C@@H](Cc1ccc(-c2ccc(OC)nc2)cc1)[C@@H](O)C[C@@H](Cc1ccccc1F)C(=O)N[C@H]1c2cccc(Cl)c2OC[C@H]1O)C(C)(C)C | > 10000 nM
10 | COC(=O)N[C@H](C(=O)N[C@@H](Cc1ccc(-c2ccc(OC)nc2)cc1)[C@@H](O)C[C@@H](Cc1ccccc1F)C(=O)N[C@H]1c2cc(F)ccc2OC[C@H]1O)C(C)(C)C | > 10000 nM
11 | Cc1cccc(C)c1OCC(=O)N[C@@H](Cc1ccccc1)[C@@H](O)C[C@H](Cc1ccccc1)NC(=O)[C@H](C(C)C)N1CCCNC1=O [LOPINAVIR] | > 10000 nM

Tested on: Human immunodeficiency virus 1
Assay: Antiviral activity against wild type Human immunodeficiency virus 1 3B infected in human MT4 cells assessed as inhibition of viral replication in presence of 50% human serum
Conditions: not given

Row | SMILES | EC50
12 | COC(=O)N[C@H](C(=O)N[C@@H](Cc1ccc(-c2ccc(N(C)C)nc2)cc1)[C@@H](O)C[C@@H](Cc1ccccc1F)C(=O)N[C@H]1[C@H](C)CCC[C@H]1O)C(C)(C)C | 4.9 nM
13 | COC(=O)N[C@H](C(=O)N[C@@H](Cc1ccc(-c2ccc(OC)nc2)cc1)[C@@H](O)C[C@@H](Cc1cccc(OC(F)(F)F)c1)C(=O)N[C@H]1[C@H](C)CCC[C@H]1O)C(C)(C)C | 3.2 nM
14 | COC(=O)N[C@H](C(=O)N[C@@H](Cc1ccc(-c2ccc(OC)nc2)cc1)[C@@H](O)C[C@@H](Cc1ccccc1F)C(=O)N[C@H]1c2cc(Cl)ccc2OC[C@H]1O)C(C)(C)C | 14 nM
15 | COC(=O)N[C@H](C(=O)N[C@@H](Cc1ccc(-c2ccc(OC)nc2)cc1)[C@@H](O)C[C@@H](Cc1ccccc1Cl)C(=O)N[C@H]1c2cc(Cl)ccc2OC[C@H]1O)C(C)(C)C | 13 nM
16 | COC(=O)N[C@H](C(=O)N[C@@H](Cc1ccc(-c2ccc(OC)nc2)cc1)[C@@H](O)C[C@@H](Cc1cccc(OC(F)(F)F)c1)C(=O)N[C@H]1c2cc(Cl)ccc2OC[C@H]1O)C(C)(C)C | 24 nM
17 | COC(=O)N[C@H](C(=O)N[C@@H](Cc1ccc(-c2ccc(OC)nc2)cc1)[C@@H](O)C[C@@H](Cc1ccccc1F)C(=O)N[C@H]1c2cccc(Cl)c2OC[C@H]1O)C(C)(C)C | 5.3 nM
18 | COC(=O)N[C@H](C(=O)N[C@@H](Cc1ccc(-c2ccc(OC)nc2)cc1)[C@@H](O)C[C@@H](Cc1ccccc1F)C(=O)N[C@H]1c2cc(F)ccc2OC[C@H]1O)C(C)(C)C | 5.8 nM

More lines, now with the values ahead:

Row | EC50 | SMILES
19 | 5.9 nM | COC(=O)N[C@H](C(=O)N[C@@H](Cc1ccc(-c2ccc(OC)nc2)cc1)[C@@H](O)C[C@@H](Cc1ccccc1F)C(=O)N[C@H]1CCCC[C@H]1O)C(C)(C)C
20 | 7.1 nM | COC(=O)N[C@H](C(=O)N[C@@H](Cc1ccc(-c2ccc(OC)nc2)cc1)[C@@H](O)C[C@@H](Cc1ccccc1Cl)C(=O)N[C@H]1[C@H](C)CCC[C@H]1O)C(C)(C)C
21 | 6.6 nM | COC(=O)N[C@H](C(=O)N[C@@H](Cc1ccc(-c2ccc(OC)nc2)cc1)[C@@H](O)C[C@@H](Cc1ccccc1F)C(=O)N[C@H]1c2ccccc2OC[C@H]1O)C(C)(C)C

Tested on: not listed separately
Assay: Drug metabolism in human liver microsomes at 1 uM after 15 mins
Assay type: ADME, Microsome
Conditions: read-out: Drug metabolism
In short: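 Human liver microsome incubation at 37 °C for 15 min with compound at 1 µM; turnover expressed as percent of compound metabolized.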

Row | SMILES | metabolised at 0.25 h, 1 µM
22 | COC(=O)N[C@H](C(=O)N[C@@H](Cc1ccc(-c2ccc(N(C)C)nc2)cc1)[C@@H](O)C[C@@H](Cc1ccccc1F)C(=O)N[C@H]1[C@H](C)CCC[C@H]1O)C(C)(C)C | 99%
23 | COC(=O)N[C@H](C(=O)N[C@@H](Cc1ccc(-c2ccc(OC)nc2)cc1)[C@@H](O)C[C@@H](Cc1cccc(OC(F)(F)F)c1)C(=O)N[C@H]1[C@H](C)CCC[C@H]1O)C(C)(C)C | 94%
24 | COC(=O)N[C@H](C(=O)N[C@@H](Cc1ccc(-c2ccc(OC)nc2)cc1)[C@@H](O)C[C@@H](Cc1ccccc1F)C(=O)N[C@H]1c2cc(Cl)ccc2OC[C@H]1O)C(C)(C)C | 23%
25 | COC(=O)N[C@H](C(=O)N[C@@H](Cc1ccc(-c2ccc(OC)nc2)cc1)[C@@H](O)C[C@@H](Cc1ccccc1Cl)C(=O)N[C@H]1c2cc(Cl)ccc2OC[C@H]1O)C(C)(C)C | 5%
26 | COC(=O)N[C@H](C(=O)N[C@@H](Cc1ccc(-c2ccc(OC)nc2)cc1)[C@@H](O)C[C@@H](Cc1cccc(OC(F)(F)F)c1)C(=O)N[C@H]1c2cc(Cl)ccc2OC[C@H]1O)C(C)(C)C | 0%
27 | COC(=O)N[C@H](C(=O)N[C@@H](Cc1ccc(-c2ccc(OC)nc2)cc1)[C@@H](O)C[C@@H](Cc1ccccc1F)C(=O)N[C@H]1c2cccc(Cl)c2OC[C@H]1O)C(C)(C)C | 47%
28 | COC(=O)N[C@H](C(=O)N[C@@H](Cc1ccc(-c2ccc(OC)nc2)cc1)[C@@H](O)C[C@@H](Cc1ccccc1F)C(=O)N[C@H]1c2cc(F)ccc2OC[C@H]1O)C(C)(C)C | 48%

The remaining lines, values ahead:

Row | metabolised at 0.25 h, 1 µM | SMILES
29 | 99% | COC(=O)N[C@H](C(=O)N[C@@H](Cc1ccc(-c2ccc(OC)nc2)cc1)[C@@H](O)C[C@@H](Cc1ccccc1F)C(=O)N[C@H]1CCCC[C@H]1O)C(C)(C)C
30 | 99% | COC(=O)N[C@H](C(=O)N[C@@H](Cc1ccc(-c2ccc(OC)nc2)cc1)[C@@H](O)C[C@@H](Cc1ccccc1Cl)C(=O)N[C@H]1[C@H](C)CCC[C@H]1O)C(C)(C)C
31 | 72% | COC(=O)N[C@H](C(=O)N[C@@H](Cc1ccc(-c2ccc(OC)nc2)cc1)[C@@H](O)C[C@@H](Cc1ccccc1F)C(=O)N[C@H]1c2ccccc2OC[C@H]1O)C(C)(C)C

Tested on: not listed separately
Assay: Plasma clearance in rat at 2 mg/kg, iv
Assay type: ADME, organism-based
Design: dose 2 mg/kg, route intravenous
Conditions: not given
In short: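 Single intravenous dose of 2 mg/kg in rats. The formulation is typically 1 mg/mL in PEG400/ethanol/saline (70/20/10). Clearance values are averages from two or three animals. High is >3 L/h/kg (>70% liver blood flow) and low is <1.3 L/h/kg (<30%).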

Row | SMILES | clearance
32 | COC(=O)N[C@H](C(=O)N[C@@H](Cc1ccc(-c2ccc(N(C)C)nc2)cc1)[C@@H](O)C[C@@H](Cc1ccccc1F)C(=O)N[C@H]1[C@H](C)CCC[C@H]1O)C(C)(C)C | 93.3 mL/min/kg
33 | COC(=O)N[C@H](C(=O)N[C@@H](Cc1ccc(-c2ccc(OC)nc2)cc1)[C@@H](O)C[C@@H](Cc1cccc(OC(F)(F)F)c1)C(=O)N[C@H]1[C@H](C)CCC[C@H]1O)C(C)(C)C | 90 mL/min/kg
34 | COC(=O)N[C@H](C(=O)N[C@@H](Cc1ccc(-c2ccc(OC)nc2)cc1)[C@@H](O)C[C@@H](Cc1ccccc1F)C(=O)N[C@H]1c2cc(Cl)ccc2OC[C@H]1O)C(C)(C)C | 7.83 mL/min/kg
35 | COC(=O)N[C@H](C(=O)N[C@@H](Cc1ccc(-c2ccc(OC)nc2)cc1)[C@@H](O)C[C@@H](Cc1ccccc1Cl)C(=O)N[C@H]1c2cc(Cl)ccc2OC[C@H]1O)C(C)(C)C | 23.3 mL/min/kg
36 | COC(=O)N[C@H](C(=O)N[C@@H](Cc1ccc(-c2ccc(OC)nc2)cc1)[C@@H](O)C[C@@H](Cc1ccccc1F)C(=O)N[C@H]1c2cccc(Cl)c2OC[C@H]1O)C(C)(C)C | 65 mL/min/kg
37 | COC(=O)N[C@H](C(=O)N[C@@H](Cc1ccc(-c2ccc(OC)nc2)cc1)[C@@H](O)C[C@@H](Cc1ccccc1F)C(=O)N[C@H]1c2cc(F)ccc2OC[C@H]1O)C(C)(C)C | 35 mL/min/kg

The remaining lines, values ahead:

Row | clearance | SMILES
38 | 86.7 mL/min/kg | COC(=O)N[C@H](C(=O)N[C@@H](Cc1ccc(-c2ccc(OC)nc2)cc1)[C@@H](O)C[C@@H](Cc1ccccc1F)C(=O)N[C@H]1CCCC[C@H]1O)C(C)(C)C
39 | 70 mL/min/kg | COC(=O)N[C@H](C(=O)N[C@@H](Cc1ccc(-c2ccc(OC)nc2)cc1)[C@@H](O)C[C@@H](Cc1ccccc1Cl)C(=O)N[C@H]1[C@H](C)CCC[C@H]1O)C(C)(C)C
40 | 96.7 mL/min/kg | COC(=O)N[C@H](C(=O)N[C@@H](Cc1ccc(-c2ccc(OC)nc2)cc1)[C@@H](O)C[C@@H](Cc1ccccc1F)C(=O)N[C@H]1c2ccccc2OC[C@H]1O)C(C)(C)C

Tested on: Human immunodeficiency virus 1
Assay: Antiviral activity against wild type Human immunodeficiency virus 1 3B infected in human MT4 cells assessed as inhibition of viral replication
Assay type: functional, organism-based
Conditions: not given
In short: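 EC50 values are averages of at least two independent experiments (typically three to four), each run in quadruplicate. For the serum-shifted line, the same antiviral assay includes 50% human serum, used as a functional measure of plasma protein binding.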

Row | SMILES | EC50
41 | COC(=O)N[C@H](C(=O)N[C@@H](Cc1ccc(-c2ccc(N(C)C)nc2)cc1)[C@@H](O)C[C@@H](Cc1ccccc1F)C(=O)N[C@H]1[C@H](C)CCC[C@H]1O)C(C)(C)C | 1.1 nM
42 | COC(=O)N[C@H](C(=O)N[C@@H](Cc1ccc(-c2ccc(OC)nc2)cc1)[C@@H](O)C[C@@H](Cc1cccc(OC(F)(F)F)c1)C(=O)N[C@H]1[C@H](C)CCC[C@H]1O)C(C)(C)C | 0.9 nM
43 | COC(=O)N[C@H](C(=O)N[C@@H](Cc1ccc(-c2ccc(OC)nc2)cc1)[C@@H](O)C[C@@H](Cc1ccccc1F)C(=O)N[C@H]1c2cc(Cl)ccc2OC[C@H]1O)C(C)(C)C | 2.7 nM
44 | COC(=O)N[C@H](C(=O)N[C@@H](Cc1ccc(-c2ccc(OC)nc2)cc1)[C@@H](O)C[C@@H](Cc1ccccc1Cl)C(=O)N[C@H]1c2cc(Cl)ccc2OC[C@H]1O)C(C)(C)C | 3.9 nM
45 | COC(=O)N[C@H](C(=O)N[C@@H](Cc1ccc(-c2ccc(OC)nc2)cc1)[C@@H](O)C[C@@H](Cc1cccc(OC(F)(F)F)c1)C(=O)N[C@H]1c2cc(Cl)ccc2OC[C@H]1O)C(C)(C)C | 4.2 nM
46 | COC(=O)N[C@H](C(=O)N[C@@H](Cc1ccc(-c2ccc(OC)nc2)cc1)[C@@H](O)C[C@@H](Cc1ccccc1F)C(=O)N[C@H]1c2cccc(Cl)c2OC[C@H]1O)C(C)(C)C | 2.4 nM
47 | COC(=O)N[C@H](C(=O)N[C@@H](Cc1ccc(-c2ccc(OC)nc2)cc1)[C@@H](O)C[C@@H](Cc1ccccc1F)C(=O)N[C@H]1c2cc(F)ccc2OC[C@H]1O)C(C)(C)C | 1.2 nM

The remaining lines, values ahead:

Row | EC50 | SMILES
48 | 1.8 nM | COC(=O)N[C@H](C(=O)N[C@@H](Cc1ccc(-c2ccc(OC)nc2)cc1)[C@@H](O)C[C@@H](Cc1ccccc1F)C(=O)N[C@H]1CCCC[C@H]1O)C(C)(C)C
49 | 1.1 nM | COC(=O)N[C@H](C(=O)N[C@@H](Cc1ccc(-c2ccc(OC)nc2)cc1)[C@@H](O)C[C@@H](Cc1ccccc1Cl)C(=O)N[C@H]1[C@H](C)CCC[C@H]1O)C(C)(C)C
50 | 2.5 nM | COC(=O)N[C@H](C(=O)N[C@@H](Cc1ccc(-c2ccc(OC)nc2)cc1)[C@@H](O)C[C@@H](Cc1ccccc1F)C(=O)N[C@H]1c2ccccc2OC[C@H]1O)C(C)(C)C
51 | 13 nM | Cc1cccc(C)c1OCC(=O)N[C@@H](Cc1ccccc1)[C@@H](O)C[C@H](Cc1ccccc1)NC(=O)[C@H](C(C)C)N1CCCNC1=O [LOPINAVIR]

From ChEMBL document CHEMBL2321652, “Design and synthesis of HIV-1 protease inhibitors for a long-acting injectable drug application” (Bioorg Med Chem Lett, 2013)
